What was measured:
[1] = target: T1, Adenosine receptor A3 (Homo sapiens) (UniProt P0DMS8); assay: Displacement of [3H]MRE3008F20 from recombinant human A3 adenosine receptor expressed in CHO cells at 10 uM after 120 mins by scintillation counting; assay type: cell-based
T1 sequence (whole entry): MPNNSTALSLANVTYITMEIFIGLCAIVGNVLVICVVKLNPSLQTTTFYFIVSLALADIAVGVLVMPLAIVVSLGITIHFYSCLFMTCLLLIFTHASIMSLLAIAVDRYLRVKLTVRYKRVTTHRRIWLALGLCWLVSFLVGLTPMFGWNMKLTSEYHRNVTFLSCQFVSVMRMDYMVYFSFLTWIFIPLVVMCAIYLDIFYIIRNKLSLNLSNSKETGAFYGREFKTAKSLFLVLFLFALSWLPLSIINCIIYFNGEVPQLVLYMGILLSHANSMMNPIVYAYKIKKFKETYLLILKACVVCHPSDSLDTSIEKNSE
Outline: (§1)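 Membranes from hA3CHO cells incubated with 2 nM [3H]MRE 3008F20 in 50 mM Tris–HCl, 10 mM MgCl2, 1 mM EDTA, pH 7.4 at 4 °C for 120 min. Compound added from a 100-fold DMSO stock, 1% DMSO final, also in controls. Separated by GF/B filtration and counted by scintillation. Result given as % of control specific binding.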

[2] = target: T2, Adenosine receptor A1 (Homo sapiens) (UniProt P30542); assay: Allosteric enhancer activity at recombinant human A1 adenosine receptor expressed in CHO cells assessed as change in forskolin-induced cAMP production at 10 uM after 6 mins by radioimmunoassay; assay type: functional, cell-based
T2 sequence (whole entry): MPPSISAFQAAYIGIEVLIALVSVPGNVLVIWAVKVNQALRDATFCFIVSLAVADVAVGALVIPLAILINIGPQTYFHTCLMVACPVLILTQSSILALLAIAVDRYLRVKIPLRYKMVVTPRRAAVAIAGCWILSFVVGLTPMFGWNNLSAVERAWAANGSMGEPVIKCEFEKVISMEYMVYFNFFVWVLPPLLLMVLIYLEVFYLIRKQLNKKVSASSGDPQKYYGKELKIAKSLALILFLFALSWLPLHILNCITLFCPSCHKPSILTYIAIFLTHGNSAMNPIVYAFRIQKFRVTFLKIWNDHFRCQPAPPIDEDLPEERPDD
Outline: (§2)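 hA1CHO cells (about 8000 fmol/mg protein) thawed from low-passage stocks, grown in Ham's F-12 with 10% FBS and G-418, then plated 48 h. Test compound at 0.01, 0.1, 1 or 10 µM with CPA (0.05–0.1 nM) for 6 min at 36 °C. Stopped with HCl (final 50 mM). cAMP in acidified extracts measured by radioimmunoassay. Reference enhancer run in each experiment. Four experiments per concentration.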

[3] = target: T2, Adenosine receptor A1 (Homo sapiens); assay: Allosteric enhancer activity at recombinant human A1 adenosine receptor expressed in CHO cells assessed as change in forskolin-induced cAMP production at 1 uM after 6 mins by radioimmunoassay; assay type: functional, cell-based; outline: as §2
[4] = target: T2, Adenosine receptor A1 (Homo sapiens); assay: Allosteric enhancer activity at recombinant human A1 adenosine receptor expressed in CHO cells assessed as change in forskolin-induced cAMP production at 0.01 uM after 6 mins by radioimmunoassay; assay type: functional, cell-based; outline: as §2
[5] = target: T2, Adenosine receptor A1 (Homo sapiens); assay: Binding affinity to recombinant human A1 adenosine receptor allosteric site expressed in CHO cells assessed as [3H]DPCPX Bmax shift at 10 uM after 90 mins relative to control; assay type: cell-based
Outline: (§3)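 Saturation binding of [3H]DPCPX (0.05–20 nM) to hA1CHO membranes, run in triplicate, 90 min at 25 °C, in 50 mM Tris–HCl pH 7.4, with or without test compound at final 10 µM. Nonspecific binding taken with 1 µM DPCPX. KD and Bmax fitted by LIGAND. Shift is the fold of Bmax increase over control.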

[6] = target: T2, Adenosine receptor A1 (Homo sapiens); assay: Binding affinity to recombinant human A1 adenosine receptor allosteric site expressed in CHO cells assessed as [3H]CCPA Bmax shift at 10 uM after 90 mins relative to control; assay type: cell-based
Outline: as §3, with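 “[3H]CCPA” for “[3H]DPCPX”, “membranes. Membranes pretreated with adenosine deaminase 3 UI/mL for 30 min at 37 °C. Run” for “membranes, run”, “R-PIA.” for “DPCPX. KD and”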

[7] = target: Adenosine receptor A2a (Homo sapiens) (UniProt P29274); assay: Displacement of [3H]ZM241385 from recombinant human A2A adenosine receptor expressed in CHO cells at 10 uM after 60 mins by scintillation counting; assay type: cell-based
Sequence of Adenosine receptor A2a (Homo sapiens) (P29274 whole entry): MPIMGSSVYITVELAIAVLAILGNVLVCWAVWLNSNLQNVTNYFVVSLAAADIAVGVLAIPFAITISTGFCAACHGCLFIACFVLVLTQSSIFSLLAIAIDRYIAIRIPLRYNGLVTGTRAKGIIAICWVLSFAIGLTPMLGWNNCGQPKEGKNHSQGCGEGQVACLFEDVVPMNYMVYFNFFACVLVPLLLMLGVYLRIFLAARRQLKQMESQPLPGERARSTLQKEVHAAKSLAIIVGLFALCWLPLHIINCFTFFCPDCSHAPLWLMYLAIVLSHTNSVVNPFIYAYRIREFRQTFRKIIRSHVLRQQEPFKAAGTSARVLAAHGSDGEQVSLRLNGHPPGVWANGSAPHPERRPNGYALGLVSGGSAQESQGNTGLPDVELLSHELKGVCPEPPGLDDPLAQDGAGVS
Outline: as §1, with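 “hA2ACHO” for “hA3CHO”, “1” for “2”, “[3H]ZM 241385” for “[3H]MRE 3008F20”, “MgCl2,” for “MgCl2, 1 mM EDTA,”, “60” for “120”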

[8] = target: T2, Adenosine receptor A1 (Homo sapiens); assay: Binding affinity to recombinant human A1 adenosine receptor allosteric site expressed in CHO cells assessed as potentiation of CCPA-induced [3H]DPCPX displacement at 10 uM after 90 mins relative to control; assay type: cell-based
Outline: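 Competition of CCPA (0.01 nM–1 µM) against 1 nM [3H]DPCPX on hA1CHO membranes, run in triplicate, 90 min at 25 °C, in 50 mM Tris–HCl pH 7.4, with or without test compound at 10 µM. Nonspecific binding taken with 1 µM DPCPX. Ki by Cheng–Prusoff. Shift = Ki(CCPA)/Ki(CCPA + 10 µM compound).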

[9] = target: T2, Adenosine receptor A1 (Homo sapiens); assay: Displacement of [3H]DPCPX from recombinant human A1 adenosine receptor expressed in CHO cells at 10 uM after 120 mins by scintillation counting; assay type: cell-based
Outline: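 Membranes from hA1CHO cells incubated with 1 nM [3H]DPCPX in 50 mM Tris–HCl pH 7.4 at 25 °C for 120 min. Compound added from a 100-fold DMSO stock, so 1% DMSO final, also present in controls. Bound ligand separated on GF/B filters and counted by scintillation. Result given as % of control specific binding.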

[10] = target: T2, Adenosine receptor A1 (Homo sapiens); assay: Allosteric enhancer activity at recombinant human A1 adenosine receptor expressed in CHO cells assessed as change in forskolin-induced cAMP production at 0.1 uM after 6 mins by radioimmunoassay; assay type: functional, cell-based; outline: as §2

SMILES | inhibition [1] [%] | Activity [2] [%] | Activity [3] [%] | Activity [4] [%] | fold change (FC) [5] | fold change (FC) [6] | inhibition [7] [%] | fold change (FC) [8] | inhibition [9] [%] | Activity [10] [%]
Nc1scc(CN2CCN(C3CCCC3)CC2)c1C(=O)c1ccc(Cl)cc1 | 3 | -30 | 10 | 9.1 | 0.9 | 1.1 | 3 | 1.3 | 0 | 2.1
Nc1scc(CN2CCN(c3ccc(OC(F)(F)F)cc3)CC2)c1C(=O)c1ccc(Cl)cc1 | 1 | -74 | -51 | 0 | 1.1 | 6.8 | 0 | 5.3 | 0 | -13
Nc1scc(CN2CCN(c3ccc(F)cc3Cl)CC2)c1C(=O)c1ccc(Cl)cc1 | 0 | -70 | -39 | 6.1 | 1.1 | 5.2 | 0 | 4.2 | 0 | -6.2
Nc1scc(CN2CCN(c3ccc(F)c(Cl)c3)CC2)c1C(=O)c1ccc(Cl)cc1 | 0 | -78 | -60 | 4.2 | 1.1 | 7 | 0 | 5.5 | 0 | -21
Nc1scc(CN2CCN(c3cccc(F)c3F)CC2)c1C(=O)c1ccc(Cl)cc1 | 0 | -79 | -66 | -13 | 1 | 4.8 | 0 | 4 | 0 | -5.2
Nc1scc(CN2CCN(Cc3ccc(F)cc3)CC2)c1C(=O)c1ccc(Cl)cc1 | 1 | -82 | -34 | 2.2 | 0.9 | 3.7 | 0 | 3.1 | 0 | -3.9
Nc1scc(CN2CCN(c3c(F)cccc3F)CC2)c1C(=O)c1cccc(C(F)(F)F)c1 | 0 | 4 | 1.3 | 2.1 | 0.9 | 1.1 | 0 | 1.2 | 0 | 1.3
CC(C)N1CCN(Cc2csc(N)c2C(=O)c2ccc(Cl)cc2)CC1 | 0 | -7.4 | 7.3 | -1 | 0.9 | 1.1 | 0 | 1.2 | 0 | 3.6
Nc1scc(CN2CCC(c3ccc(Cl)cc3)CC2)c1C(=O)c1ccc(Cl)cc1 | 6 | -61 | -24 | 0 | 1 | 3.9 | 0 | 3.3 | 0 | -2.3
Nc1scc(CN2CCN(CCCc3ccc(Cl)cc3)CC2)c1C(=O)c1ccc(Cl)cc1 | 0 | -76 | -30 | 0 | 0.9 | 1.6 | 0 | 1.6 | 0 | -3
